Test results as given in ChEMBL document CHEMBL1152597, “Push-pull benzothiazole derivatives as probes for detecting beta-amyloid plaques in Alzheimer's brains” (Bioorg Med Chem, 2009).
Activity calls are given as the source filed them. The rule behind the calls is not given here.

Key:
[1] = Inhibition of amyloid beta (1-42) aggregation by thioflavin T competition binding experiment
[2] = molecular target: Amyloid-beta precursor protein (Homo sapiens) (UniProt P05067); assay: Binding affinity to beta-amyloid plaques in normal patient brain section by immunohistochemical staining
In short: (§1)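 Probe staining was done on 5 µm sections of temporal cortex from AD brain and from adult normal brain, read by fluorescence microscopy. Serial sections were immunostained with anti-Aβ antibodies to compare the plaque staining pattern.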

[3] = species on record: Mus musculus; assay: Binding affinity to beta-amyloid plaques in Alzheimer's disease Tg2576 mouse brain by thioflavin S staining; type: tissue-based
In short: (§2)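 Tg2576 (female, 27-month-old) and wild-type (female, 27-month-old) mouse brains were cut into 10 µm serial sections. Sections were incubated 10 min with probe in 50% EtOH, washed twice for 1 min in 50% EtOH and examined by fluorescence microscopy. Serial sections were counterstained with thioflavin S to confirm plaques.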

[4] = molecular target: Amyloid-beta precursor protein (Homo sapiens) (UniProt P05067); assay: Binding affinity to beta-amyloid plaques in Alzheimer's disease patient temporal cortex by immunohistochemical staining; type: tissue-based; in short: as §1
[5] = species on record: Mus musculus; assay: Binding affinity to beta-amyloid plaques in wild type mouse assessed as accumulation in brain by thioflavin S staining; type: tissue-based; in short: as §2

Chain of Amyloid-beta precursor protein (Homo sapiens) (P05067 whole entry): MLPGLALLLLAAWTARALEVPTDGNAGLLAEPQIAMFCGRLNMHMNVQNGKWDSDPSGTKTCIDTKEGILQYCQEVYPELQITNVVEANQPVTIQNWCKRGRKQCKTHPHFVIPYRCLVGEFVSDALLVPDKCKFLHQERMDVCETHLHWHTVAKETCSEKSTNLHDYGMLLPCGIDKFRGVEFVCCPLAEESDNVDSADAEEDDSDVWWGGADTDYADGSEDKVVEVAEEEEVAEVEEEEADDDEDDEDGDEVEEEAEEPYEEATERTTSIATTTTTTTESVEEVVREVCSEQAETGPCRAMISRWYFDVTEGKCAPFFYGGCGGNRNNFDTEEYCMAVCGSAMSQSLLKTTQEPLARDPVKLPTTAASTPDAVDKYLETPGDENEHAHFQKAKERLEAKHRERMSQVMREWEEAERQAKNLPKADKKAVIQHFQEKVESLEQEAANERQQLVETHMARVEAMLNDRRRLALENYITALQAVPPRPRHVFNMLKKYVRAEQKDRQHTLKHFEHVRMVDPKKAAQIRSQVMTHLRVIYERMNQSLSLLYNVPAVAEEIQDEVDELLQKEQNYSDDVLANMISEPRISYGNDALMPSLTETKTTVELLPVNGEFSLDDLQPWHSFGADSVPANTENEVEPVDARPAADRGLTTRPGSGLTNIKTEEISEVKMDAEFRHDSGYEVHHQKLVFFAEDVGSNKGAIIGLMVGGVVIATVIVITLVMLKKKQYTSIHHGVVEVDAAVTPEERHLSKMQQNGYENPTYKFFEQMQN

IC50 [1]	Compound	Activity [2]	Activity [3]	Activity [4]	Activity [5]
670 nM	[11CH3]Nc1ccc(-c2nc3ccc(O)cc3s2)cc1 [PITTSBURGH COMPOUND B]				
110 nM	CN(C)c1ccc2nc(/C=C/c3ccc(C=C(C#N)C#N)cc3)sc2c1	inactive	Active	Active	inactive

Compound	IC50 [1]	Activity [2]	Activity [3]	Activity [4]	Activity [5]
CN(C)c1ccc2nc(C=C(C#N)C#N)sc2c1	120 nM	inactive	Active	Active	inactive
